The structures appear in SMILES notation.

For one assay, the target named is T1, N-acylethanolamine-hydrolyzing acid amidase (Rattus norvegicus, UniProt Q5KTC7).
T1 sequence (Q5KTC7 whole entry): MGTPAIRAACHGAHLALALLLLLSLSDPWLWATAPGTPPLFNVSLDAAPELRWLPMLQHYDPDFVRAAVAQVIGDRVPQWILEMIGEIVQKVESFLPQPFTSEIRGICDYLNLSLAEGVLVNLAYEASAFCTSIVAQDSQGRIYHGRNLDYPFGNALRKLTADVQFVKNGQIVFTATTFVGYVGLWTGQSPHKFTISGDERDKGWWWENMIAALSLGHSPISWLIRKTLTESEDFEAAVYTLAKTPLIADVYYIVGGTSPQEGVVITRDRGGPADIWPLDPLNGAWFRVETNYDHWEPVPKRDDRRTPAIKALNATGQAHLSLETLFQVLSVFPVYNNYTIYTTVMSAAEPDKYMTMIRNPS
As to the kind of experiment: Inhibition of NAAA in Sprague-Dawley rat lung assessed as inhibition of hydrolysis of 10-cis-heptadecenoylethanolamide by UPLC/MS method. The note with it: read-out: IC50. The method in brief: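 Native NAAA enzyme prepared from rat lungs, not a recombinant construct. The substrate, 10-cis-heptadecenoylethanolamide, is an unnatural fatty acid ethanolamide. Inhibition of its hydrolysis was measured, and the median inhibitory concentration (IC50) was reported.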
For the molecule `C[C@@H]1OC(=O)[C@@H]1NC(=O)OCc1ccccc1`, the IC50 is 2.09 µM.

As to `C[C@@H]1OC(=O)[C@@H]1NC(=O)OCc1ccc(-c2ccc(F)cc2)cc1`, the IC50 is 0.011 µM.

Consider `C[C@@H]1OC(=O)[C@@H]1NC(=O)OCc1ccc(-c2ccc(C(F)(F)F)cc2)cc1`, for which the IC50 amounted to 0.036 µM.

In the case of `Cc1ccc2sc(COC(=O)N[C@H]3C(=O)O[C@H]3C)cc2c1`, the IC50 came out at 0.013 µM.

On to `C[C@@H]1OC(=O)[C@@H]1NC(=O)OCC#Cc1ccccc1`, for which the IC50 turned out to be 0.02 µM.

Regarding `C[C@@H]1OC(=O)[C@@H]1NC(=O)OC(C)(C)C`, the IC50 was found to be 6.35 µM.

Regarding `C[C@@H]1OC(=O)[C@@H]1NC(=O)OCc1ccc(-c2sccc2Br)cc1`, the IC50 turned out to be 0.028 µM.

Turning to `C[C@@H]1OC(=O)[C@@H]1NC(=O)OCc1ccc(OC2CCCCC2)cc1`, the IC50 was determined as 0.023 µM.

Consider `C[C@@H]1OC(=O)[C@@H]1NC(=O)OCc1ccc2c(c1)OCO2`, for which the IC50 came out at 0.176 µM.

On to `Cc1ccc(-c2ccc(COC(=O)N[C@H]3C(=O)O[C@H]3C)cc2)cc1`, for which the IC50 came to 0.029 µM.

For `C[C@@H]1OC(=O)[C@@H]1NC(=O)OCc1ccc(C(C)(C)C)cc1`, the IC50 came to 0.022 µM.

As for `C[C@@H]1OC(=O)[C@@H]1NC(=O)OCCCCCCCc1ccccc1`, the IC50 came to 0.039 µM.

As to `C[C@@H]1OC(=O)[C@@H]1NC(=O)OCc1ccc(C2CCCCC2)cc1`, the IC50 amounted to 0.007 µM.

Take `C[C@@H]1OC(=O)[C@@H]1NC(=O)OC1(CCCCc2ccccc2)COC1`: the IC50 turned out to be 0.52 µM.

As for `C[C@@H]1OC(=O)[C@@H]1NC(=O)OCc1ccc(-c2ccsc2)cc1`, the IC50 was 0.022 µM.

`CCCCc1ccc(COC(=O)N[C@H]2C(=O)O[C@H]2C)cc1`: the IC50 was determined as 0.015 µM.

As to `CCCCCOC(=O)N[C@H]1C(=O)O[C@H]1C`, the IC50 was determined as 0.76 µM.

Turning to `C[C@@H]1OC(=O)[C@@H]1NC(=O)OCCCCCc1ccc(F)cc1`, the IC50 is 0.24 µM.

For the molecule `CCCCCCCC#CCOC(=O)N[C@H]1C(=O)O[C@H]1C`, the IC50 stood at 0.077 µM.

With `CCCCC1(OC(=O)N[C@H]2C(=O)O[C@H]2C)COC1`, the IC50 amounted to 3.76 µM.

As for `C[C@@H]1OC(=O)[C@@H]1NC(=O)OCCCCCl`, the IC50 was found to be 0.288 µM.

The same assay, now with this note: read-out: pIC50 (converted).
Take `C[C@@H]1OC(=O)[C@@H]1NC(=O)OCCOCCc1ccccc1`: the IC50 was 0.148 µM.

For `C[C@@H]1OC(=O)[C@@H]1NC(=O)OCCCCCc1ccccc1`, the IC50 was 0.0525 µM.

On to `C[C@@H]1OC(=O)[C@@H]1NC(=O)OCCCc1ccccc1`, for which the IC50 is 0.0851 µM.

As for `C[C@@H]1OC(=O)[C@@H]1NC(=O)OCCCOCc1ccccc1`, the IC50 was 0.0513 µM.

Regarding `CCCCCCCOC(=O)N[C@H]1C(=O)O[C@H]1C`, the IC50 is 0.0447 µM.

For `C[C@@H]1OC(=O)[C@@H]1NC(=O)OCc1ccc(-c2ccccc2)cc1`, the IC50 was 0.00724 µM.

Turning to `C[C@@H]1OC(=O)[C@@H]1NC(=O)OC(C)(C)CCCCc1ccccc1`, the IC50 is 0.316 µM.

As for `C[C@@H]1OC(=O)[C@@H]1NC(=O)OCc1ccc(-c2ccsc2)cc1`, the IC50 is 0.0209 µM.

The values above are taken from ChEMBL document CHEMBL3351654, “Synthesis, biological evaluation, and 3D QSAR study of 2-methyl-4-oxo-3-oxetanylcarbamic acid esters as N-acylethanolamine acid amidase (NAAA) inhibitors” (J Med Chem, 2014).
